Laboratory results taken from ChEMBL document CHEMBL3286113, “New potent antibacterial oxazolidinone (MRX-I) with an improved class safety profile” (J Med Chem, 2014).
Values after ≈ are worked out from the molar mass of the structure shown.

Legend:
[1] = AUC (0 to infinity) in fasted human at 300 mg, po administered as single dose; assay type: ADME, organism-based; design: dose 300 mg, route oral, time infinity; conditions: plasma
Outline: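 Single-dose, three-period Latin-square crossover in 12 healthy volunteers (6 of each gender). Each received single oral 300, 600 and 900 mg doses under fasting conditions, with a 1-week washout between doses. PK parameters, including AUC0−inf, came from a noncompartmental model.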

[2] = Tmax in male rat at 15 mg/kg, po; assay type: ADME, organism-based; design: dose 15 mg/kg, route oral; conditions: in vivo
Outline: (§1)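 Male and female rats received single oral doses of 5, 15 or 45 mg/kg, with 5 mg/kg iv as a reference arm. Tmax was read from the plasma concentration–time profile for each gender.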

[3] = test system: Staphylococcus aureus; assay: Antibacterial activity against methicillin-sensitive Staphylococcus aureus ATCC 29213 in mouse thigh infection model assessed as reduction of log10 CFU per thigh at 20 mg/kg, po; assay type: functional
Outline: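 Mouse thigh infection with S. aureus ATCC29213 (MSSA), 10 animals per dosing group. Oral doses were 5, 10, 20, 40 and 80 mg/kg. The read-out was log CFU per thigh after treatment, and the reduction (ΔLogCFU/thigh) was reported.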

[4] = Cmax in human at 600 mg, po administered as single dose with meal measured on day 15; assay type: ADME, organism-based; design: dose 600 mg, route oral; conditions: in vivo
Outline: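 Randomized, double-blind, placebo-controlled multiple-dose study in 32 healthy subjects, half male and half female. Each dose was taken with a meal, at 600 or 800 mg, 28 doses over 15 days. A single dose on days 1 and 15 gave full PK; BID (Q12h) dosing ran on days 2–14.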

[5] = test system: Rattus norvegicus; assay: Toxicity in female rat assessed as effect on RBC count at 20 mg/kg/day, po bid administered for 4 weeks (reference value: 7.28 x 10^12/L); assay type: organism-based; design: route oral; conditions: in vivo, 672 h
[6] = test system: Staphylococcus aureus; assay: Antibacterial activity against methicillin-sensitive Staphylococcus aureus; assay type: functional
[7] = Half life in po dosed dog; assay type: ADME, organism-based, Canis lupus familiaris; conditions: in vivo
[8] = test system: Mus musculus; assay: Dose normalized Cmax in po dosed mouse; assay type: ADME, organism-based; conditions: in vivo
[9] = AUC (0 to t) in female rat at 45 mg/kg, po; assay type: ADME, organism-based; design: dose 45 mg/kg, route oral; conditions: plasma
Outline: (§2)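 Rat PK by gender, with single oral doses of 5, 15 and 45 mg/kg and an iv dose of 5 mg/kg. Tmax, Cmax, T1/2 and AUC0−t were reported per gender.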

[10] = Tmax in female rat at 5 mg/kg, po; assay type: ADME, organism-based; design: dose 5 mg/kg, route oral; conditions: in vivo; outline: as §1
[11] = Cmax in female rat at 5 mg/kg, po; assay type: ADME, organism-based; design: dose 5 mg/kg, route oral; conditions: in vivo
[12] = test system: Rattus norvegicus; assay: Toxicity in rat assessed as mortality at 20 to 300 mg/kg, po bid administered for 4 weeks measured on day 1 to day 28; assay type: organism-based; design: dose 20-300 mg/kg, route oral; conditions: in vivo, 672 h
Outline: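 Rats, 10 per gender per group, given drug orally twice daily at 20, 100 and 200/300 mg/kg/day for 4 weeks, then a 4-week recovery period. The top dose of 200 mg/kg/day was raised to 300 mg/kg/day on day 15. The comparator was dosed the same way at 100 and 200 mg/kg/day. Monitoring covered mortality, body weight, hematology and bone marrow, with blood taken for TK on days 1, 14 and 28.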

[13] = test system: Streptococcus pneumoniae; assay: Bactericidal activity against penicillin-sensitive Streptococcus pneumoniae; assay type: functional
[14] = test system: Staphylococcus aureus; assay: Antibacterial activity against Staphylococcus aureus measured after 2 serial passages; assay type: functional
[15] = test system: Staphylococcus aureus; assay: Antibacterial activity against linezolid-resistant Staphylococcus aureus isolate 4184; assay type: functional
[16] = AUC (0 to t) in female rat at 5 mg/kg, po; assay type: ADME, organism-based; design: dose 5 mg/kg, route oral; conditions: plasma; outline: as §2
[17] = test system: Staphylococcus aureus; assay: Antibacterial activity against methicillin-sensitive Staphylococcus aureus ATCC 29213; assay type: functional
[18] = Cmax in human at 900 mg, po administered as single dose at 30 mins post fat meal; assay type: ADME, organism-based; design: dose 900 mg, route oral; conditions: in vivo
Outline: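 Crossover study in 12 subjects (six of each sex). Each got a single oral 900 mg dose either fasted or 30 min after a fat-containing meal.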

[19] = test system: Staphylococcus aureus; assay: Antibacterial activity against methicillin-resistant Staphylococcus aureus isolate 0605 in po dosed mouse systemic infection model; assay type: functional; conditions: isolate 0605, po
[20] = test system: Staphylococcus haemolyticus; assay: Antibacterial activity against Staphylococcus haemolyticus; assay type: functional
[21] = test system: Enterococcus faecalis; assay: Antibacterial activity against vancomycin-sensitive/high-level gentamycin-resistant Enterococcus faecalis isolate HH22; assay type: functional; conditions: EnGen0297
[22] = test system: Rattus norvegicus; assay: Toxicity in female rat assessed as effect on platelet count at 20 mg/kg/day, po bid administered for 4 weeks (reference value: 654.6 x 10^9/L); assay type: organism-based; design: route oral; conditions: in vivo, 672 h
[23] = test system: Staphylococcus aureus; assay: Antibacterial activity against Staphylococcus aureus in po dosed mouse septicemia model; assay type: functional
[24] = Tmax in human at 800 mg, po administered as single dose with meal measured on day 15; assay type: ADME, organism-based; conditions: in vivo
Outline: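 Randomized, double-blind, placebo-controlled multiple-dose study in 32 healthy subjects, half male and half female. Dosing was 600 or 800 mg orally with a meal, 28 doses over 15 days. A single dose was given on days 1 and 15 for full PK, with Q12h (BID) dosing on days 2−14.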

[25] = test system: Rattus norvegicus; assay: Toxicity in female rat assessed as effect on mean corpuscular hemoglobin level at 200 to 300 mg/kg/day, po bid administered for 4 weeks (reference value: 19.5 pg); assay type: organism-based; design: route oral; conditions: in vivo, 672 h
[26] = test system: Staphylococcus aureus; assay: Antibacterial activity against methicillin-resistant Staphylococcus aureus isolate 0605 in mouse thigh infection model assessed as reduction of log10 CFU per thigh at 80 mg/kg, po; assay type: functional
[27] = test system: Homo sapiens; assay: Toxicity in human assessed as change in reticulocyte count at 600 to 800 mg, po administered as single dose with meal on day 1 and day 15 followed by bid with meal on day 2 to day 14 measured during compound treatment; assay type: organism-based; conditions: in vivo
[28] = test system: Canis familiaris; assay: Dose normalized AUC (0 to t) in po dosed dog; assay type: ADME, organism-based, Canis lupus familiaris; conditions: in vivo
[29] = test system: L5178Y; assay: Mutagenicity in mouse tk +/- L5178Y cells assessed as increase in gene mutation frequency at 62.5 to 1000 ug/mL in presence of S9 fraction
[30] = Oral bioavailability in mouse; assay type: ADME, organism-based; conditions: in vivo
[31] = AUC (0 to t) in female rat at 15 mg/kg, po; assay type: ADME, organism-based; design: dose 15 mg/kg, route oral; conditions: plasma; outline: as §2
[32] = AUC (0 to infinity) in human at 900 mg, po administered as single dose at 30 mins post fat meal; assay type: ADME, organism-based; design: dose 900 mg, time infinity, route oral; conditions: plasma
Outline: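 Crossover study in 12 subjects (6 of each gender). Each received a single oral 900 mg dose either fasting or 30 min after a fat-containing meal, and AUC0−inf was determined.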

[33] = test system: Staphylococcus aureus; assay: Antibacterial activity against Staphylococcus aureus measured after 1 serial passage; assay type: functional
[34] = test system: Staphylococcus aureus; assay: Antibacterial activity against methicillin-resistant Staphylococcus aureus isolate 0605 in mouse thigh infection model assessed as reduction of log10 CFU per thigh at 20 mg/kg, po; assay type: functional
[35] = test system: Rattus norvegicus; assay: Toxicity in female rat assessed as effect on platelet count at 100 mg/kg/day, po bid administered for 4 weeks (reference value: 654.6 x 10^9/L); assay type: organism-based; design: route oral; conditions: in vivo, 672 h
[36] = test system: Staphylococcus aureus; assay: Antibacterial activity against methicillin-resistant Staphylococcus aureus by agar dilution method; assay type: functional
Outline: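 MIC determined by agar dilution across S. aureus/MRSA isolates; MIC90 is the concentration inhibiting 90% of strains tested.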

Work on `O=C1C=CN(c2c(F)cc(N3C[C@H](CNc4ccon4)OC3=O)c(F)c2F)CC1` [CONTEZOLID] yielded an AUC(0-inf) [1] of 29200 ng·h/mL, a Tmax [2] of 60 min and a deltalog10CFU [3] of 3.33. For the same compound, the Cmax [4] was 20600 ng/mL, the Activity [5] was 6.82 ×10¹² /L and the MIC [6] was 0.5 µg/mL (≈ 1.22 µM). It also gave an MIC50 [6] of 0.5 µg/mL (≈ 1.22 µM), an MIC90 [6] of 0.5 µg/mL (≈ 1.22 µM) and a half-life [7] of 180 min. The Cmax/dose [8] was 524 ng/mL/(mg/kg), the AUC(0-t) [9] was 230000 ng·h/mL and the Tmax [10] was 40.2 min. For the same compound, the Cmax [11] was 9390 ng/mL, the Activity [12] was “Non-toxic” and the MIC50 [13] was 0.5 µg/mL (≈ 1.22 µM). For the same compound, the MIC90 [13] was 0.5 µg/mL (≈ 1.22 µM), the MIC [14] was 2 µg/mL (≈ 4.9 µM) and the MIC [15] was > 16 µg/mL. It also gave an AUC(0-t) [16] of 31500 ng·h/mL, an MIC [17] of 1 µg/mL (≈ 2.45 µM) and a Cmax [18] of 42300 ng/mL. It also gave an ED50 [19] of 12 mg/kg, an MIC50 [20] of 0.5 µg/mL (≈ 1.22 µM) and an MIC90 [20] of 0.5 µg/mL (≈ 1.22 µM). The MIC [21] was 2 µg/mL (≈ 4.9 µM), the Activity [22] was 638.2 ×10⁹ /L and the ED50 [23] was 7.9 mg/kg. For the same compound, the Tmax [24] was 34.2 min, the Activity [25] was 20.48 pg and the deltalog10CFU [26] was 4.53. The Activity [27] was “Non-toxic”, the AUCt/dose [28] was 1664 ng·h/mL/mg/kg and the Activity [29] was “Non-toxic”. It also gave a bioavailability [30] of 69%, an AUC(0-t) [31] of 64700 ng·h/mL and an AUC(0-inf) [32] of 141000 ng·h/mL. The MIC [33] was 2 µg/mL (≈ 4.9 µM), the deltalog10CFU [34] was 3.6 and the Activity [35] was 636.2 ×10⁹ /L. For the same compound, the MIC50 [36] was 0.5 µg/mL (≈ 1.22 µM) and the MIC90 [36] was 0.5 µg/mL (≈ 1.22 µM).
